Screening data as filed in PubChem BioAssay.
CRFBP-R2 block: antagonists of CRF-BP/CRF-R2 complex, primary screen, cell-based, HEK293, calcium dye fluorescence, uHTS. CRF-induced calcium fluorescence. inhibition, % at 11.8 µM. actives 0.59% (n = 350,000);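 active = inhibition of the ligand-induced calcium signal above about 50% at the single tested concentration, limit read from the data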
Tn7 DDE FP: inhibitors of Tn7 peptide binding to fibrin DD(E), primary screen, biochemical, fluorescence polarization, human fibrin, Tn7 probe; actives 0.13% (n = 370,000); FP displacement of FITC-Tn7 peptide from fibrin DD(E); 0% = median of compound wells per plate; inhibition, % at 8.3 µM;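 active = inhibition above the mean of compounds falling within the control limits plus 3 SD of them, cut at about 14% in these data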;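 also: 0% = plate median of compound wells and 100% = 10 µM Aha-Tn7 peptide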
Target sequence (P02675 whole entry, looked up): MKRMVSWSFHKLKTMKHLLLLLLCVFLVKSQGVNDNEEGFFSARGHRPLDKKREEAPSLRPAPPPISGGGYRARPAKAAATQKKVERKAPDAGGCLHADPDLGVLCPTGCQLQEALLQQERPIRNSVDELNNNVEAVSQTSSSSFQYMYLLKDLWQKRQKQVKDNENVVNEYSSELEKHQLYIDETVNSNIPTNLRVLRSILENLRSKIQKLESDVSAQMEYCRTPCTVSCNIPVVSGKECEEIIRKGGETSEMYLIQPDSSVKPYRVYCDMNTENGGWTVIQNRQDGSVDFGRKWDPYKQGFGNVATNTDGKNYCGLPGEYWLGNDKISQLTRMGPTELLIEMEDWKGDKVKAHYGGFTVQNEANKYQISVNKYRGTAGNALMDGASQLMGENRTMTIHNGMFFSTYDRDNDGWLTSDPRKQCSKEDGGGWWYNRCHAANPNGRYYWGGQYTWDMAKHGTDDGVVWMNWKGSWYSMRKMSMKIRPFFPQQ
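system = human fibrin DD(E) protein | quantity = DD(E) 2 µM final | medium = Tris/NaCl/CaCl2 buffer, pH 7.8 | also added = labelled Tn7 tracer, 0.1 µM | compound dosing = single point at 8.3 µM | timing = compound with protein 10 min, then 3 h after probe, room temperature | signal = FP measurement | benchmarks = Aha-Tn7 high control | repeats = one replicate per compound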
CRFBP-R2 agonist: agonists of CRF-BP/CRF-R2 complex, primary screen, cell-based, HEK293, calcium dye fluorescence, uHTS | actives 0.46% (n = 350,000) | calcium dye fluorescence (FLIPR); percent of saturating CRF peptide response | CRF-binding protein / CRF receptor 2 complex (human) | AID 588473, 2011 | activation, % at 13.2 µM;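 active = activation of at least 50%, plus an integration ratio under a set limit after plate pattern correction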;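 also: plate controls were neutral control wells without compound for no effect and CRF at EC100 for full effect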
Tn6 DDE FP: inhibitors of Tn6 peptide binding to fibrin DD(E), primary screen, biochemical, fluorescence polarization, human fibrin, Tn6 probe; actives 0.21% (n = 370,000); Fibrin DD(E) TRITC-Tn6 fluorescence polarization displacement; inhibition, % at 8.3 µM; Fibrinogen beta chain (Homo sapiens), P02675;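 active = inhibition above a per-campaign cutoff: mean of compounds within control limits plus 3 SD, cut at about 15% in these data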;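 also: 0% = median of all compound wells on the plate and 100% = blocking peptide control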
RTF Ca sens act: cardiac RTF calcium sensitivity activators, primary screen, biochemical, IANBD-TnC fluorescence, EC20 calcium; Troponin I, cardiac muscle (Homo sapiens) + Troponin T, cardiac muscle (Homo sapiens) + …; IANBD-labeled TnC RTF fluorescence at EC20 calcium; 0% EC20 calcium, 100% full calcium; activation, % at 7.2 µM; actives 0.24% (n = 340,000); AID 493008, 2010;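 active = activation above the mean over all tested compounds plus 3 SD, cut at about 30% in these data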;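 also: rise in fluorescence read as greater calcium sensitivity of cardiac thin filaments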
Cardiac RTF inh: cardiac RTF calcium sensitivity inhibitors, primary screen, biochemical, IANBD-TnC fluorescence, EC70 calcium | Troponin I, cardiac muscle (Homo sapiens) + Troponin T, cardiac muscle (Homo sapiens) + … | IANBD-labeled cardiac RTF, Ca2+ fluorescence | inhibition, % at 7.15 µM | actives 0.12% (n = 340,000) | AID 493244, 2011;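 active = inhibition above the mean inhibition of all tested compounds plus 3 SD, cut at about 17% in these data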;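 also: assay run at fixed EC70 calcium of 1.6 mM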
RTF inh confirm: cardiac RTF calcium sensitivity inhibitors, confirmation, biochemical, fluorescence readout. shares compounds with Cardiac RTF inh. reconstituted cardiac thin filaments. inhibition, % at 7.15 µM. actives 8% (n = 360); in the data active = inhibition above about 18%
Numbers without * were called inactive; i = inactive; nt = not tested or not shown; + = active, no number. An excerpt weighted towards active compounds, which were near 1.4% of everything screened.

SMILES	CRFBP-R2 block	Tn7 DDE FP	CRFBP-R2 agonist	Tn6 DDE FP	RTF Ca sens act	Cardiac RTF inh	RTF inh confirm
O=C(COC(=O)CCSc1ccc(Cl)cc1)NCc1ccccc1Cl	18.9	6.3	0.3	1.2	-0.7	17.6*	-3.1
O=C(O)c1ccc(-n2cccc2/C=C2/SC(=O)N(CC(=O)N3CCCC3)C2=O)cc1	19.1	5.0	0.2	4.6	-8.4	26.0*	7.6
CC(C)CN1C(=O)C[C@@]2(C(=O)N(C)c3ccc(NC(=O)C(F)(F)F)cc32)C1c1ccccc1 (stereo not given in full)	nt	9.9	nt	0.0	nt	nt	nt
CCN(CC)C(=O)CC[C@@H]1CC[C@]2(CCCN(Cc3nccs3)C2)O1	nt	-0.9	nt	4.5	nt	nt	nt
COC1=C[C@H](C(=O)NCc2ccccc2)[C@H](C)[C@@H](c2ccccc2)CC1=O	nt	0.6	nt	-3.8	nt	nt	nt
CCOC(=O)Cc1nc(N2CCCN(C(C)=O)CC2)c2c(C)c(C(=O)OCC)sc2n1	nt	-7.2	nt	-1.5	nt	nt	nt
c1ccc(Cc2nnc(-c3ccccc3)o2)cc1	23.1	-2.5	1.0	0.0	-1.6	17.0*	-1.0
CCCNC(=O)N1C[C@H](O)COC[C@H]2O[C@@H](CC(=O)N[C@@H]3CCN(Cc4ccccc4)C3)CC[C@@H]21	nt	-8.6	nt	-7.2	nt	nt	nt
COCc1cccc(-c2csc(C(C)(NC(C)=O)c3ccc(OC)cc3)n2)c1 (stereo not given)	nt	-2.2	nt	3.0	nt	nt	nt
Cc1ccccc1NC(=O)c1sc(NC(=O)COc2ccccc2)c(C#N)c1C	41.1	1.1	36.1	-4.5	-0.8	17.6*	-3.0
Cc1cc(C(=O)OCC(=O)NC2CCS(=O)(=O)C2)c2ccccc2n1 (stereo not given)	-1.5	-1.0	-2.0	7.8	6.1	-1.4	nt
CCCCCC(=O)NC1CCCCN(Cc2ccc(C)cc2)C1=O (stereo not given)	nt	5.7	nt	0.3	nt	nt	nt
O=C(CN1C(=O)/C(=C\c2ccco2)SC1=S)Nc1ccc(O)cc1C(=O)O	-8.0	-2.4	1.2	-9.6	-8.8	17.7*	-2.8
Cc1ccc(N(C(=O)Cn2nnc3ccccc32)C(C(=O)NC2CCCCC2)c2cn(C)nc2C)cc1 (stereo not given)	-10.0	5.0	-0.3	-10.5	-0.8	-2.7	nt
CC1(C)CC(=O)C2=C(C1)N(Cc1ccco1)C(=O)NC2(C(F)(F)F)C(F)(F)F	-12.5	-4.0	-3.0	-0.4	-3.7	17.6*	-2.1
CCN(CC)C(=O)CC[C@H]1CC[C@]2(CCCN(Cc3ccccn3)C2)O1	nt	6.4	nt	5.2	nt	nt	nt
CN(Cc1ccc(Cl)cc1Cl)C(=O)C1CSC2(C)CCC(=O)N12 (stereo not given)	-4.9	-5.9	-0.4	10.6	nt	nt	nt
CC(=O)Nc1ccc2ccccc2c1	19.3	nt	2.7	nt	-7.7	23.6*	-1.7
CC(OC(=O)c1cc2ccccc2cc1O)C(=O)Nc1ccc(S(N)(=O)=O)cc1 (stereo not given)	-24.3	-1.9	1.4	-12.0	4.8	-7.6	nt
CC(C(=O)O)N1C(=O)/C(=C/C=C/c2ccco2)SC1=S (stereo not given)	-7.2	1.4	6.1	-3.0	-51.0	86.5*	39.5*
Cc1cc(C)c(NC(=O)c2cnn(C)c2)c(C)c1	14.8	4.9	-1.1	11.1	7.6	0.6	nt
O=c1[nH]nc(N=Nc2c(O)[nH]c3ccc(F)cc23)c(=O)[nH]1	-0.2	6.0	-0.6	7.6	-1.4	-6.2	nt
c1ccc(C2CCC3(CC2)CCC3NCc2cccs2)cc1 (stereo not given)	nt	-1.3	nt	-1.7	nt	nt	nt
O=c1c2ccccc2[nH]c(=S)n1CCN1CCCC1	-9.8	-10.2	-0.1	-4.3	-11.2	6.2	nt
O=C(NC1CCCC1)c1ccc2nc(-c3ccco3)c(-c3ccco3)nc2c1	18.4	nt	-4.8	nt	-19.7	17.8*	-7.0
SMILES	CRFBP-R2 block	Tn7 DDE FP	CRFBP-R2 agonist	Tn6 DDE FP	RTF Ca sens act	Cardiac RTF inh	RTF inh confirm
CCOC(=O)N1CCN(C(=O)C[C@@H]2C[C@@]3(C(=O)OCC)CCC=C3N(Cc3cccc4ccccc34)C2=O)CC1	nt	0.6	nt	1.7	nt	nt	nt
CCc1ccc([C@@H]2C[C@H]3CN(Cc4ccccc4OC)C(=O)[C@]34CCCN24)cc1	-6.3	-1.0	1.2	1.1	0.9	55.3*	-4.8
CCOC(=O)C1(CC2CC2)CCN(Cc2cn(C)c3ccccc23)CC1	-68.4	3.3	1.1	-3.1	0.5	17.0*	-7.1
COc1ccccc1NS(=O)(=O)c1cc(NC(=O)c2sccc2C)ccc1N1CCCC1	47.1	-6.0	6.4	-0.3	-5.3	24.9*	2.6
O=C(O)CSc1cc(C(=O)c2ccccc2O)cn2c(=O)c3c4c(sc3nc12)CCCC4	5.0	5.5	0.3	-3.5	-8.3	21.9*	4.9
CCC(Oc1ccccc1)C(=O)Nc1nnc(S(=O)(=O)N2CCCCC2)s1 (stereo not given)	-6.9	7.6	5.4	-5.0	-1.6	17.6*	-4.0
CN1C2CCC1CC(OC(=O)C(CO)c1ccccc1)C2 (stereo not given)	0.7	-7.6	-1.5	-1.4	i	+	i
CCCCCCCC(=O)N[C@H]1CC[C@@]23CCCN2C(=O)CCC[C@H]3[C@H]1CCC	nt	3.2	nt	2.3	nt	nt	nt
Nc1c(S(=O)(=O)O)cc(NC(=O)c2ccccc2)c2c1C(=O)c1ccccc1C2=O	3.8	nt	0.1	nt	-10.5	34.9*	4.8
CN(C)S(=O)(=O)c1cccc(C(=O)N/N=C\c2ccccc2)c1	nt	-0.5	nt	6.5	nt	nt	nt
COC(=O)c1cc2oc(C)cc2n1CC(=O)N(C)c1ccccc1	-1.4	-1.6	-0.2	-5.0	-2.2	17.1*	-3.0
Nc1c(S(=O)(=O)c2cccs2)c2nc3ccccc3nc2n1/N=C/c1cccc(O)c1	10.5	4.7	0.1	-3.1	-5.8	20.1*	6.0
Cc1cccc(Nc2nc(N)nc(N)c2N=O)c1	-66.0	0.8	-3.4	-3.9	-3.5	-1.1	nt
CC1(C)CC(=O)C2=C(C1)Nc1ccccc1NC2c1cccs1 (stereo not given)	12.7	0.3	2.2	8.8	-4.3	18.9*	-1.3
CC(=O)OCCNc1cc(N2CCN(C)CC2)c2noc3c2c1C(=O)c1ccccc1-3	43.8	1.7	-1.7	10.2	2.7	-7.7	nt
O=C(CSc1ccc(-c2nc3ccccc3[nH]2)cn1)Nc1ccc2c(c1)OCCO2	4.3	nt	-0.5	nt	-0.5	20.7*	-2.6
